Experimental data: ChEMBL document CHEMBL4270565, “Design, synthesis and antimicrobial evaluation of propylene-tethered ciprofloxacin-isatin hybrids” (Eur J Med Chem, 2018)
Values after ≈ are worked out from the molar mass of the structure shown.

How the values were obtained:
Enterococcus faecium [1] = test: Antibacterial activity against Enterococcus faecium 13-7 after 18 to 24 hrs by two-fold serial dilution method; assay type: functional
Procedure, shortened: (§1)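 Agar two-fold dilution MIC. Compounds were dissolved in 0.1 N NaOH and water, then serially diluted in melted Mueller-Hinton agar, with top concentrations starting at 128. Plates were inoculated at about 10 cfu and incubated at 35 °C for 18–24 h. MIC was taken as the lowest concentration giving 90% inhibition of growth.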

Enterococcus faecium [2] = test: Antibacterial activity against Enterococcus faecium ATCC 700221 after 18 to 24 hrs by two-fold serial dilution method; assay type: functional; procedure, shortened: as §1
[3] = tested on: Acinetobacter calcoaceticus; test: Antibacterial activity against Acinetobacter calcoaceticus ATCC 19606 after 18 to 24 hrs by two-fold serial dilution method; assay type: functional; procedure, shortened: as §1
Enterococcus faecalis [4] = test: Antibacterial activity against Enterococcus faecalis ATCC 29212 after 18 to 24 hrs by two-fold serial dilution method; assay type: functional; procedure, shortened: as §1
[5] = Half life in mouse microsomes; assay type: ADME, Microsome
Enterococcus faecalis [6] = test: Antibacterial activity against Enterococcus faecalis ATCC 51299 after 18 to 24 hrs by two-fold serial dilution method; assay type: functional; procedure, shortened: as §1
Proteus vulgaris = test: Antibacterial activity against Proteus vulgaris ATCC 29905 after 18 to 24 hrs by two-fold serial dilution method; assay type: functional; procedure, shortened: as §1
Citrobacter freundii = test: Antibacterial activity against extended-spectrum beta-lactamase harboring Citrobacter freundii ATCC 43864 after 18 to 24 hrs by two-fold serial dilution method; assay type: functional
Procedure, shortened: (§2)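 Agar two-fold serial dilution in Mueller-Hinton agar. Strains came from the Chinese Center for Disease Control and Prevention. Compounds were dissolved in 0.1 N NaOH and water, then diluted in melted agar to final levels stepping down from 128. Plates were inoculated with bacterial cfu and incubated at 35 C for 18–24 h. MIC is the lowest concentration giving 90% growth inhibition.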

Morganella morganii = test: Antibacterial activity against Morganella morganii ATCC 25830 after 18 to 24 hrs by two-fold serial dilution method; assay type: functional; procedure, shortened: as §1
[7] = Elimination half life in ICR mouse at 50 mg/kg, po administered as single dose by HPLC analysis; assay type: ADME, organism-based; settings: in vivo, read-out: beta t1/2 (converted)
Enterobacter cloacae = test: Antibacterial activity against Enterobacter cloacae ATCC 43560 after 18 to 24 hrs by two-fold serial dilution method; assay type: functional
Klebsiella pneumoniae [8] = test: Antibacterial activity against extended-spectrum beta-lactamase deficient Klebsiella pneumoniae 15-2 after 18 to 24 hrs by two-fold serial dilution method; assay type: functional; procedure, shortened: as §1
Staphylococcus aureus [9] = test: Antibacterial activity against methicillin-resistant Staphylococcus aureus ATCC 33591 after 18 to 24 hrs by two-fold serial dilution method; assay type: functional; procedure, shortened: as §2
[10] = AUC (0 to infinity) in ICR mouse at 50 mg/kg, po administered as single dose by HPLC analysis; assay type: ADME, organism-based; parameters: dose 50 mg/kg, route oral, time infinity; settings: in vivo
Procedure, shortened: (§3)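 Mice (3 per group), fasted overnight, given a single oral dose of 50 mg/kg as a suspension in 0.5% CMC. Jugular vein blood taken at 0.25, 0.5, 1, 2, 4, 6, 8 and 24 h. Serum proteins precipitated with acetonitrile and centrifuged; the dried supernatant was redissolved in acetonitrile for HPLC. PK parameters were derived directly from the concentration–time data.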

Klebsiella pneumoniae [11] = test: Antibacterial activity against extended-spectrum beta-lactamase harboring Klebsiella pneumoniae ATCC 700603 after 18 to 24 hrs by two-fold serial dilution method; assay type: functional; procedure, shortened: as §2
[12] = Tmax in ICR mouse at 50 mg/kg, po administered as single dose by HPLC analysis; assay type: ADME, organism-based; settings: in vivo; procedure, shortened: as §3
[13] = Cmax in ICR mouse at 50 mg/kg, po administered as single dose by HPLC analysis; assay type: ADME, organism-based; parameters: dose 50 mg/kg, route oral; settings: in vivo; procedure, shortened: as §3
[14] = Cytotoxicity against African green monkey Vero cells assessed as reduction in cell viability after 72 hrs by MTT assay; assay type: cell-based; settings: chlorocebus sabaeus
Procedure, shortened: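 VERO cells were kept in MEM with Earle's salts and 10% FBS at 37 °C, 5% CO2. They were seeded in 96-well plates and allowed to recover for 24 h. Cells were then exposed to compounds in DMSO over a series from 1000 down to 4 for 72 h. Viability was read by MTT, and CC50 was calculated by Bliss analysis.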

Pseudomonas aeruginosa = test: Antibacterial activity against Pseudomonas aeruginosa ATCC 27853 after 18 to 24 hrs by two-fold serial dilution method; assay type: functional; procedure, shortened: as §1
Escherichia coli [15] = test: Antibacterial activity against extended-spectrum beta-lactamase harboring Escherichia coli ATCC 35218 after 18 to 24 hrs by two-fold serial dilution method; assay type: functional; procedure, shortened: as §2
[16] = tested on: Mycobacterium tuberculosis; test: Potency index, ratio of rifampicin MIC90 to compound MIC90 for Mycobacterium tuberculosis H37Rv; assay type: functional
Providencia rettgeri = test: Antibacterial activity against Providencia rettgeri ATCC 31052 after 18 to 24 hrs by two-fold serial dilution method; assay type: functional; procedure, shortened: as §1
Klebsiella aerogenes = test: Antibacterial activity against Enterobacter aerogenes ATCC 13048 after 18 to 24 hrs by two-fold serial dilution method; assay type: functional; procedure, shortened: as §1
[17] = tested on: Mycobacterium tuberculosis; test: Potency index, ratio of ciprofloxacin MIC90 to compound MIC90 for Mycobacterium tuberculosis H37Rv; assay type: functional
Serratia marcescens = test: Antibacterial activity against Serratia marcescens ATCC 21074 after 18 to 24 hrs by two-fold serial dilution method; assay type: functional; procedure, shortened: as §1
Proteus mirabilis = test: Antibacterial activity against Proteus mirabilis 13-1 after 18 to 24 hrs by two-fold serial dilution method; assay type: functional; procedure, shortened: as §1
Escherichia coli [18] = test: Antibacterial activity against extended-spectrum beta-lactamase deficient Escherichia coli ATCC 25922 after 18 to 24 hrs by two-fold serial dilution method; assay type: functional; procedure, shortened: as §1
[19] = tested on: Mycobacterium tuberculosis; test: Antimycobacterial activity against Mycobacterium tuberculosis H37Rv after 7 days; assay type: functional; settings: 168 h
Procedure, shortened: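 Rapid direct susceptibility test in 48-well plates. Two-fold dilutions of compound from DMSO stocks were mixed with an equal volume of bacterial suspension. Medium-only wells served as growth controls and water-only wells as no-growth controls. Plates were sealed and held at 37 C in a humid box, and controls were checked at 3 days. MIC (90% growth inhibition) was read visually by high-magnification observation of the cells and re-read at 7 days.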

[20] = tested on: Stenotrophomonas maltophilia; test: Antibacterial activity against Stenotrophomonas maltophilia ATCC 13636 after 18 to 24 hrs by two-fold serial dilution method; assay type: functional; procedure, shortened: as §1
[21] = tested on: Staphylococcus epidermidis; test: Antibacterial activity against methicillin-sensitive Staphylococcus epidermidis ATCC 12228 after 18 to 24 hrs by two-fold serial dilution method; assay type: functional; procedure, shortened: as §1
[22] = tested on: Staphylococcus epidermidis; test: Antibacterial activity against methicillin-resistant Staphylococcus epidermidis 13-3 after 18 to 24 hrs by two-fold serial dilution method; assay type: functional; procedure, shortened: as §2
Staphylococcus aureus [23] = test: Antibacterial activity against methicillin-sensitive Staphylococcus aureus ATCC 29213 after 18 to 24 hrs by two-fold serial dilution method; assay type: functional; procedure, shortened: as §2
[24] = tested on: Staphylococcus epidermidis; test: Potency index, ratio of ciprofloxacin MIC90 to compound MIC90 for methicillin-sensitive Staphylococcus epidermidis ATCC 12228; assay type: functional
Enterococcus faecalis [25] = test: Potency index, ratio of levofloxacin MIC90 to compound MIC90 for Enterococcus faecalis ATCC 29212; assay type: functional
Enterococcus faecalis [26] = test: Potency index, ratio of levofloxacin MIC90 to compound MIC90 for Enterococcus faecalis ATCC 51299; assay type: functional
[27] = tested on: Staphylococcus epidermidis; test: Potency index, ratio of levofloxacin MIC90 to compound MIC90 for methicillin-sensitive Staphylococcus epidermidis ATCC 12228; assay type: functional
Staphylococcus aureus [28] = test: Potency index, ratio of levofloxacin MIC90 to compound MIC90 for methicillin-sensitive Staphylococcus aureus ATCC 29213; assay type: functional
Staphylococcus aureus [29] = test: Potency index, ratio of ciprofloxacin MIC90 to compound MIC90 for methicillin-sensitive Staphylococcus aureus ATCC 29213; assay type: functional
Enterococcus faecalis [30] = test: Potency index, ratio of ciprofloxacin MIC90 to compound MIC90 for Enterococcus faecalis ATCC 29212; assay type: functional
Enterococcus faecalis [31] = test: Potency index, ratio of ciprofloxacin MIC90 to compound MIC90 for Enterococcus faecalis ATCC 51299; assay type: functional

SMILES | MIC90 (Enterococcus faecium [1]) [µg/mL] | MIC90 (Enterococcus faecium [2]) [µg/mL] | MIC90 [3] [µg/mL] | MIC90 (Enterococcus faecalis [4]) [µg/mL] | half-life [5] [h] | MIC90 (Enterococcus faecalis [6]) [µg/mL] | MIC90 (Proteus vulgaris) [µg/mL] | MIC90 (Citrobacter freundii) [µg/mL] | MIC90 (Morganella morganii) [µg/mL] | half-life [7] [h] | MIC90 (Enterobacter cloacae) [µg/mL] | MIC90 (Klebsiella pneumoniae [8]) [µg/mL] | MIC90 (Staphylococcus aureus [9]) [µg/mL] | AUC(0-inf) [10] [ng·h/mL] | MIC90 (Klebsiella pneumoniae [11]) [µg/mL] | Tmax [12] [h] | Cmax [13] [ng/mL] | CC50 at 72 h [14] [µg/mL] | MIC90 (Pseudomonas aeruginosa) [µg/mL] | MIC90 (Escherichia coli [15]) [µg/mL] | also measured
Cc1ccc2c(c1)C(=O)C(=O)N2CCCN1CCN(c2cc3c(cc2F)c(=O)c(C(=O)O)cn3C2CC2)CC1 | 32 (≈ 60.1 µM) | 4 (≈ 7.51 µM) | 0.25 (≈ 0.469 µM) | 0.5 (≈ 0.939 µM) | 0.517 | 0.5 (≈ 0.939 µM) | ≤ 0.03 | ≤ 0.03 | ≤ 0.03 | 4.1 | ≤ 0.03 | 0.06 (≈ 0.113 µM) | 0.125 (≈ 0.235 µM) | 4990 | 1 (≈ 1.88 µM) | 1.3 | 1230 | 64 (≈ 120 µM) | 2 (≈ 3.76 µM) | ≤ 0.03 | Ratio [16]: 8; MIC90 (Providencia rettgeri): ≤ 0.03 µg/mL; MIC90 (Klebsiella aerogenes): 0.06 µg/mL (≈ 0.113 µM); Ratio [17]: 4; MIC90 (Serratia marcescens): 0.25 µg/mL (≈ 0.469 µM); MIC90 (Proteus mirabilis): ≤ 0.03 µg/mL; MIC90 (Escherichia coli [18]): ≤ 0.03 µg/mL; MIC90 [19]: 0.1 µg/mL (≈ 0.188 µM); MIC90 [20]: 0.06 µg/mL (≈ 0.113 µM); MIC90 [21]: 0.125 µg/mL (≈ 0.235 µM); MIC90 [22]: 2 µg/mL (≈ 3.76 µM); MIC90 (Staphylococcus aureus [23]): 0.125 µg/mL (≈ 0.235 µM)
CO/N=C1\C(=O)N(CCCN2CCN(c3cc4c(cc3F)c(=O)c(C(=O)O)cn4C3CC3)CC2)c2ccc(C)cc21 | 8 (≈ 14.2 µM) | 2 (≈ 3.56 µM) | 0.25 (≈ 0.445 µM) | 0.5 (≈ 0.89 µM) | 0.283 | 0.5 (≈ 0.89 µM) | ≤ 0.03 | ≤ 0.03 | ≤ 0.03 | 3.3 | ≤ 0.03 | ≤ 0.03 | 0.06 (≈ 0.107 µM) | 2860 | 0.25 (≈ 0.445 µM) | 1.2 | 832 | 256 (≈ 456 µM) | 0.5 (≈ 0.89 µM) | ≤ 0.03 | Ratio [24]: 2 - 64; Ratio (Enterococcus faecalis [25]): 2 - 64; Ratio (Enterococcus faecalis [26]): 2 - 64; MIC90 (Providencia rettgeri): ≤ 0.03 µg/mL; Ratio [27]: 2 - 64; MIC90 (Klebsiella aerogenes): ≤ 0.03 µg/mL; Ratio (Staphylococcus aureus [28]): 2 - 64; MIC90 (Serratia marcescens): 0.06 µg/mL (≈ 0.107 µM); MIC90 (Proteus mirabilis): ≤ 0.03 µg/mL; Ratio (Staphylococcus aureus [29]): 2 - 64; MIC90 (Escherichia coli [18]): ≤ 0.03 µg/mL; MIC90 [19]: 0.78 µg/mL (≈ 1.39 µM); Ratio (Enterococcus faecalis [30]): 2 - 64; MIC90 [20]: ≤ 0.03 µg/mL; Ratio (Enterococcus faecalis [31]): 2 - 64; MIC90 [21]: 0.06 µg/mL (≈ 0.107 µM); MIC90 [22]: 1 µg/mL (≈ 1.78 µM); MIC90 (Staphylococcus aureus [23]): 0.06 µg/mL (≈ 0.107 µM)
